Assay results from ChEMBL document CHEMBL2046412, “Xanthine oxidase inhibitory activity of constituents of Cinnamomum cassia twigs” (Bioorg Med Chem Lett, 2012).
pIC50: −log10 of the molar value.

Legend:
[1] = biological target: T1, Xanthine dehydrogenase/oxidase (Homo sapiens, UniProt P47989); assay: Inhibition of xanthine oxidase- mediated uric acid formation at 50 ug/mL after 5 mins by spectrophotometry
[2] = biological target: T1, Xanthine dehydrogenase/oxidase; assay: Inhibition of xanthine oxidase- mediated uric acid formation after 5 mins by spectrophotometry
Procedure, shortened: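 Inhibition was taken relative to uric acid formed in the uninhibited control, and IC50 was derived from the mean of triplicate measurements.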

T1 sequence (P47989 whole entry): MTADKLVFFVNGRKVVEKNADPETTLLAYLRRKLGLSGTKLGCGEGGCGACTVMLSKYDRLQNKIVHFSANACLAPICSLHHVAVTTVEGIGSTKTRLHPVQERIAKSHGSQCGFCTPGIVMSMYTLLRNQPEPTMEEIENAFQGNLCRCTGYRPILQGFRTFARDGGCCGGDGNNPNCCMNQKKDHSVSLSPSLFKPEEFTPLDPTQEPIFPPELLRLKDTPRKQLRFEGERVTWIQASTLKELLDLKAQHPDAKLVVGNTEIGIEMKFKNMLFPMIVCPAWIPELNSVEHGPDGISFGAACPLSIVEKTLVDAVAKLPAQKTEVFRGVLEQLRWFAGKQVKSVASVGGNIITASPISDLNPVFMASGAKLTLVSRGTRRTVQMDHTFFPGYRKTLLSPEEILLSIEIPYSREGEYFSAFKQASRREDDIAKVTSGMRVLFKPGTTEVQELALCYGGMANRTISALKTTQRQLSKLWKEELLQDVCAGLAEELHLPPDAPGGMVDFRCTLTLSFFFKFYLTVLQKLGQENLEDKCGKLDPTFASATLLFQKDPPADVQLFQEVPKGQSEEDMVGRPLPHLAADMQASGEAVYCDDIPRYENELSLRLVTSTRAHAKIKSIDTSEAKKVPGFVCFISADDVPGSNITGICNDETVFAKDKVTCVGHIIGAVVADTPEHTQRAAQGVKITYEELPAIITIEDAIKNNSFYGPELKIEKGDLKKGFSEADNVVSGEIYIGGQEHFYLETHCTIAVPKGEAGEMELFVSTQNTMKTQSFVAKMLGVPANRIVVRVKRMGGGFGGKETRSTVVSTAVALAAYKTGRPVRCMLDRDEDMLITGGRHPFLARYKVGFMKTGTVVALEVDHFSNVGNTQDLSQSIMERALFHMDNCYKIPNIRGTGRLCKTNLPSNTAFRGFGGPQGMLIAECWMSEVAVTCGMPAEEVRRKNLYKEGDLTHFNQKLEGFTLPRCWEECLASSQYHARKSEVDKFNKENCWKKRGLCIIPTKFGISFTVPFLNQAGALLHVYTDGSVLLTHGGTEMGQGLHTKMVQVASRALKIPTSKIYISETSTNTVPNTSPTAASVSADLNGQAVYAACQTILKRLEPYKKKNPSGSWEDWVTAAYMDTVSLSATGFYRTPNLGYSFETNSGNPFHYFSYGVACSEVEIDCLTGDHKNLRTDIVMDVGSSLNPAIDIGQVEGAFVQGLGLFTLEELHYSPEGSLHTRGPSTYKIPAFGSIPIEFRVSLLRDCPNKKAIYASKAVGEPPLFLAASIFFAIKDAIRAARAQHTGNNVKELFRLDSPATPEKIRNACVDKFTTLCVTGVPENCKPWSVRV

Structure (SMILES) | inhibition at 50 µg/mL [1] [%] | pIC50 [2]
O=C/C=C/c1ccccc1 | 96.7 | 4.23
COc1ccccc1/C=C/C=O | 95.8 | 4.07
COC(=O)CCc1ccccc1O[C@@H]1O[C@H](CO)[C@@H](O)[C@H](O)[C@H]1O [METHYL DIHYDROMELILOTOSIDE] | 22.4 | < 3.84
OC/C=C/c1ccccc1 [CINNAMIC ALCOHOL] | 47.6 | < 3.43
O=C(O)CCc1ccccc1O[C@@H]1O[C@H](CO)[C@@H](O)[C@H](O)[C@H]1O [DIHYDROMELILOTOSIDE] | 45.4 | < 3.82
OC/C=C/c1ccccc1O[C@@H]1O[C@H](CO[C@@H]2OC[C@](O)(CO)[C@H]2O)[C@@H](O)[C@H](O)[C@H]1O [CINNACASOLIDE B] | 35.4 | < 3.95
COc1cc(/C=C/C=O)ccc1O [CONIFERYL ALDEHYDE] | 72.5 | 3.69

Continued, values first:

inhibition at 50 µg/mL [1] [%] | pIC50 [2] | Structure (SMILES)
22.2 | < 3.95 | COC(=O)c1cccc(O[C@@H]2O[C@H](CO[C@@H]3OC[C@](O)(CO)[C@H]3O)[C@@H](O)[C@H](O)[C@H]2O)c1 [CINNACASOLIDE A]
28.2 | < 4.07 | COc1cc(O[C@@H]2O[C@H](CO)[C@@H](O)[C@H](O)[C@H]2O)ccc1Oc1ccc(O[C@@H]2O[C@H](CO)[C@@H](O)[C@H](O)[C@H]2O)c(OC)c1 [CINNACASOLIDE C]
94.2 | 4.01 | O=C/C=C/c1ccccc1O [2-HYDROXYCINNAMALDEHYDE]
73.2 | 3.71 | O=C(O)/C=C/c1ccccc1O [O-COUMARIC ACID]
93.4 | 3.75 | O=C(O)/C=C/c1ccccc1 [CINNAMIC ACID]
18.7 | < 3.93 | O[C@@H]1[C@@H](O)[C@@H](OC/C=C/c2ccccc2)O[C@H](CO[C@@H]2OC[C@H](O)[C@H](O)[C@H]2O)[C@H]1O [ROSAVIN]
